SMILES strings stand for the structures. Activity calls are given as the source filed them.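 How the source made its calls: active means binding altered by at least 10% in every panel; inactive means the rest.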

From PubChem BioAssay AID624402 (The Scripps Research Institute Molecular Screening Center, 2012) come the findings set out here.

The assay has as its system aryl hydrocarbon receptor (Cavia porcellus). Briefly: stimulation of AhR transformation and DNA binding – biochemical, radiometric EMSA, guinea pig liver cytosol, counter-screen for AhR activator project, late-stage follow-up (AID 624402). As to conditions: AhR-DRE EMSA, stronger effect = higher value. In outline: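 System: guinea pig hepatic cytosol, AhR. Probe or stimulus: Poly dIdC and [32P]-DRE probe. Repeats: triplicates. Doses: 10 µM test compound. Medium: HEDG, pH 7.5. Schedule: 2.5 h compound exposure at room temperature, 15 min per later addition. Control set: 20 nM TCDD reference. Technique: radiometric EMSA, phosphorimaging.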
For orientation: In EMSA bound probe runs differently from free probe, usually more slowly.

By inhibition is commonly meant the share of the control response that was lost under treatment. As to `Cc1ccc(-c2cc(-c3ccc(Cl)cc3)n[nH]2)c(O)c1`, the inhibition was 32.8% (run 1, at 10 µM) and 28.8% (run 2, at 10 µM).
For `Cc1cccc(C)c1NC(=O)c1ccc(C(=O)Nc2c(C)cccc2C)nc1`, the inhibition reads like this: (run 1, at 10 µM) 8.6% (inactive); (run 2, at 10 µM) 9% (inactive).
The matching figures for `Cc1ccc(-c2cc(-c3cccc(F)c3)n[nH]2)c(O)c1`: 42.7% and 39.8%.
Taken in the same sequence, the figures for `Nc1nc(Cl)cc(Nc2ccccc2F)n1` were 15.4% and 12.5%.
Taken in the same sequence, the figures for `Nc1nc(Cl)cc(Nc2ccc(Oc3ccccc3)cc2)n1` were 10.9% (inactive) and 8.5% (inactive).
Take `Cc1cc(Br)cc(C)c1Nc1ccnc(Nc2ccc(C#N)cc2)n1`: the inhibition was 5.8% (inactive) (run 1, at 10 µM) and 5.3% (inactive) (run 2, at 10 µM).
As for `COc1ccc(Nc2cc(Cl)nc(N)n2)cc1OC`, the inhibition runs as follows: (run 1, at 10 µM) 7.5% (inactive); (run 2, at 10 µM) 5.6% (inactive).
Taken in the same sequence, the figures for `O=C(CSc1nc2ccccc2s1)Nc1ccccn1` were 41.3% and 38.5%.
The matching figures for `COc1ccc(O)c(-c2cc(-c3cccs3)[nH]n2)c1`: 6.4% (inactive) and 5.5% (inactive).
Taken in the same sequence, the figures for `Cc1cccc(NC(=O)c2cc(-c3ccc(C)cc3O)n[nH]2)c1` were 8.2% (inactive) and 4.3% (inactive).
In the case of `Cc1ccc(-c2cc(-c3ccc(F)cc3)n[nH]2)c(O)c1`, the inhibition (run 1, at 10 µM) is 50.8% and the inhibition (run 2, at 10 µM) is 47.5%.
The matching figures for `COc1ccc(NC(=O)c2ccc(C(=O)Nc3ccc(OC)cc3OC)nc2)c(OC)c1`: 6.9% (inactive) and 11.8% (inactive).
In the case of `Cc1csc(SCC(=O)Nc2ccccn2)n1`, the inhibition was 6.2% (inactive) (run 1, at 10 µM) and 6.7% (inactive) (run 2, at 10 µM).
Taken in the same sequence, the figures for `CCOC(=O)c1c(C)nn(-c2cc(Cl)ccc2Cl)c1C` were 8.4% (inactive) and 5.4% (inactive).
As for `Cc1cc(Nc2ccc(F)cc2)nc(N)n1`, the inhibition reads like this: (run 1, at 10 µM) 9.6% (inactive); (run 2, at 10 µM) 5.6% (inactive).
Taken in the same sequence, the figures for `Cc1ccnc(NC(=O)CSc2nc3ccccc3s2)c1` were 19.7% and 17.3%.
As for `COc1ccc(Nc2cc(Cl)nc(N)n2)cc1`, the inhibition reads like this: (run 1, at 10 µM) 10% (inactive); (run 2, at 10 µM) 7.1% (inactive).
The matching figures for `COc1ccc(-c2cc(-c3ccc(C)cc3O)[nH]n2)cc1`: 4.8% (inactive) and 3.2% (inactive).
Taken in the same sequence, the figures for `Cc1ccc(NC(=O)c2ccc(C(=O)Nc3ccc(C)cc3C)nc2)c(C)c1` were 13.3% and 9.3% (inactive).
`O=C(CSc1nc(-c2ccc(F)cc2)cs1)Nc1ccccn1`: the inhibition reads like this: (run 1, at 10 µM) 9.5% (inactive); (run 2, at 10 µM) 7.1% (inactive).
For `O=C(CSc1nc2ccccc2s1)Nc1ccc(Cl)cn1`, the inhibition reads like this: (run 1, at 10 µM) 16.3%; (run 2, at 10 µM) 19.4%.
`Cc1ccc(O)c(-c2cc(-c3ccccc3Cl)[nH]n2)c1`: the inhibition runs as follows: (run 1, at 10 µM) 58.4%; (run 2, at 10 µM) 51.9%.
The matching figures for `CN(Cc1cc(-c2cccs2)n[nH]1)Cc1coc2ccccc2c1=O`: 22.1% and 19%.
Taken in the same sequence, the figures for `COc1ccc(Cl)cc1NC(=O)c1ccc(C(=O)Nc2cc(Cl)ccc2OC)nc1` were 9.7% (inactive) and 8.4% (inactive).
The matching figures for `CCOc1ccccc1NC(=O)c1ccc(C(=O)Nc2ccccc2OCC)nc1`: 6.4% (inactive) and 4.4% (inactive).
